Screening data as filed in PubChem BioAssay.
Phagocyt inh – macrophage phagocytosis inhibition; J774A.1 macrophage IgG-bead phagocytosis, imaging; 0.07% of 110,000 active; AID 1029; inhibition, % at 5 µM;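 active = inhibition above the mean of the plate negative controls plus 5 SD, cut at about 13% in these data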;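 note: phagocytic index as fraction of beads internalized from green versus red external bead signal; plate controls were DMSO negative control for no effect and cytochalasin-D positive control for full effect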
Ecoli WT expand – blocks growth of wild type E. coli BW25113 | OD600 absorbance | growth inhibition, % at 100 µM | 0.15% of 98,000 active | AID 710;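 active = growth inhibition above about 50% at one test dose, limit read from the data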;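 note: growth measured after 20 h incubation at 37 °C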
Mac1 fbg enh – increases human CD11b/CD18 adhesion to fibrinogen; P05107+P11215; K562 CD11b/CD18 adhesion to fibrinogen, ATPlite luminescence; activation, % at 10 µM; 0.07% of 93,000 active;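 active = 10 µM primary screen giving 50% or more activity, confirmed by 40% or more on retest at that dose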
Target sequence (P05107 whole entry, looked up, other chains not shown): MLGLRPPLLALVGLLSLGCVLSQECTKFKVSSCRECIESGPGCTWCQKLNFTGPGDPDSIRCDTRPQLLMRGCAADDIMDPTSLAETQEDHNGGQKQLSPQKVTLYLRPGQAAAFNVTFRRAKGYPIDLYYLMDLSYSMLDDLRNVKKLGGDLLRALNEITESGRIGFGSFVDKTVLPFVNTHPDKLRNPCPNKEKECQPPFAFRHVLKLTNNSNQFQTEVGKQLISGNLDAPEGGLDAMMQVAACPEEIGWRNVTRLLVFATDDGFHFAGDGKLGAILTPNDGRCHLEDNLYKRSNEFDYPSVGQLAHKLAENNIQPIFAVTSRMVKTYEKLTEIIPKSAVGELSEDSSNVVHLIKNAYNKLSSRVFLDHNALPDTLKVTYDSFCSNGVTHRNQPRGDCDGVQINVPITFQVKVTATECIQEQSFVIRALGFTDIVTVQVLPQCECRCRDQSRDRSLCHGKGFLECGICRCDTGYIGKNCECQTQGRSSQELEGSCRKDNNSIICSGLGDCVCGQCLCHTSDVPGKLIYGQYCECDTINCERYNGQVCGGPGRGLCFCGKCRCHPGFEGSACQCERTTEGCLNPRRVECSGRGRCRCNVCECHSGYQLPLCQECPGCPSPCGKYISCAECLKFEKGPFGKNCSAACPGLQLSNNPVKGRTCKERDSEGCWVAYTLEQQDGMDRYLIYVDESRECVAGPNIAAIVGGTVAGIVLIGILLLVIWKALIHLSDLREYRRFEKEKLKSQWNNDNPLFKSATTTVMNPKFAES
Ecoli tolC – E. coli tolC mutant growth inhibition. E. coli BW25113 tolC mutant growth, OD615. growth inhibition, % at 10 µM (by protocol). 2.2% of 65,000 active. AID 573;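 active = growth inhibition at or above a cutoff equal to the mean over every tested compound plus 3 SD, cut at about 60% in these data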;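 note: growth measured after 20 h incubation at 37 °C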
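Assay system: tolC-deleted E. coli BW25113. Medium: kanamycin-containing LB broth (50 µg/mL). Dosing: 10 µM final, single dose. Timing: bacterial growth with compound for 20 h at 37 °C. Detection: A615 absorbance measurement. Read-out basis: growth inhibition in percent.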
Mac1 fbg inh – CD11b/CD18-fibrinogen binding inhibition; P05107+P11215; K562 CD11b/CD18 adhesion to fibrinogen, ATPlite luminescence; Mn2+ added to activate the integrin; inhibition, % at 10 µM; 0.54% of 93,000 active;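 active = primary inhibition of 50% or more at 10 µM, then 40% or more on retest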
An asterisk follows results filed as active; / = no result given; + = active, no number; [ ] = another dose, or the depositor's remark. The sample as a whole holds a higher share of hits than the screen did.

SMILES	Phagocyt inh	Ecoli WT expand	Mac1 fbg enh	Ecoli tolC	Mac1 fbg inh
COCCn1c(C)cc(C2=NNC(=Nc3ccc(Cl)cc3Cl)SC2)c1C	/	0	82*	/	14
COCCSc1ccccc1C(=O)Nc1cc(C)ccn1	-12	/	/	/	/
CC(C)(C)OC(=O)[C@H]1[C@H](c2ccc([N+](=O)[O-])cc2)C2(C(=O)c3ccccc3C2=O)C2c3ccccc3C=NN21 (some centres undefined)	9	/	/	/	/
Oc1ccc(Cl)cc1-c1cc(C(F)(F)C(F)F)nc(-c2ccccc2)n1	2	-15	-7	/	59*
CCc1cccc(NC(=O)Cn2ncn3c(cc4ccccc43)c2=O)c1	-2	-21	21	1	-7
COc1ccc(/C=C(\C#N)C(=O)Nc2cc(S(=O)(=O)N3CCCCC3)ccc2N2CCCCC2)cc1	2	/	/	/	/
CCNC(=S)Nc1cc(OCC)c(NC(=O)c2cccs2)cc1OCC	-9	/	-1	/	3
C=CCN1C(=O)C(CC(=O)Nc2ccccc2)SC1=Nc1ccc(S(N)(=O)=O)cc1 (centres undefined)	/	-8	/	/	/
CCOc1ccc(C(=O)N2CCN(c3cccc(C)c3C)CC2)cc1	-2	4	4	82*	14
CCn1cc(C(=O)NCc2ccc3c(c2)OCO3)c(=O)c2cc(F)c(N3CCN(C)CC3)cc21	-1	100*	-3	100*	-4
O=C(Nc1nnc(-c2ccccc2Cl)o1)c1cc2cc([N+](=O)[O-])ccc2s1	-4	/	/	/	/
O=C(CNC1CCCCCC1)Nc1ccccc1N1CCCCC1	/	15	/	/	/
CNc1nc(Nc2ccc(Br)cc2)nc(N)c1[N+](=O)[O-]	-6	/	/	/	/
O=C(c1noc2c1CCc1ccccc1-2)N1CCCc2ccccc21	-5	-10	-1	99*	21
O=C(Nc1nnc(-c2cccs2)o1)c1cccc(C(F)(F)F)c1	0	57*	1	100*	72*
CCOc1ccc2nc(SCC(=O)NC3CCCc4ccccc43)sc2c1 (centres undefined)	70*[artifact]	/	/	/	/
CC1CN(c2oc(COc3ccc(Cl)cc3Cl)nc2C#N)CC(C)O1 (centres undefined)	/	-12	/	81*	/
O=C(OC1CCCCC1)c1ccc2c(c1)C1C=CCC1C(C(=O)O)N2 (centres undefined)	-1	-25	150*	3	-59
NC(N)=N/N=C/c1ccc(OCc2ccccc2)cc1	2	99*	-1	/	36
Cc1ccc(S(=O)(=O)c2c(C)nn(C(C)(C)C)c2OC(=O)c2ccc(Br)o2)cc1	-1	-10	-6	2	54*
c1coc(CNc2nc(N3CCCCC3)nc3ccccc23)c1	0	31	-3	71*	0
COc1ccc(-c2noc(CCC(=O)NCCCN3CCC(Cc4ccccc4)CC3)n2)cc1	-1	-2	-4	3	61*
Cc1ccc(CN2CC(C(=O)Nc3cccc(S(=O)(=O)N4CCCCC4)c3)CC2=O)cc1 (centres undefined)	-4	/	/	/	/
Cc1ccccc1NC(=O)CN1C(=O)S/C(=C\c2cccn2-c2cccc(C(=O)O)c2)C1=O	1	-1	-2	/	-14
CC(C)OCCCNCC(O)c1ccccc1 (centres undefined)	-6	/	0	/	-1
SMILES	Phagocyt inh	Ecoli WT expand	Mac1 fbg enh	Ecoli tolC	Mac1 fbg inh
COc1ccc(COc2ccccc2C(=O)NCc2ccccc2)cc1F	-13	/	/	/	/
O=C(NNC1=C(C(=O)C(F)(F)F)CCC1)c1ccc(Cl)cc1	-2	17	-15	/	96*
CCCCCCCCCCn1c2c(c(=N)c3c1CCC3)CCC2	/	100*	/	/	/
Cc1nn(-c2nc3ccccc3[nH]2)c(N)c1-c1ccccc1	/	/	/	76*	/
COc1cccc(S(=O)(=O)NCc2ccc(C(=O)Nc3cccc(Cl)c3)cc2)c1	-2	-3	1	/	55*
COc1ccc(CNC(=O)/C(C#N)=C2\N=C(NC(=O)c3cccs3)c3ccccc32)cc1	-5	/	12	/	18
CCOC(=O)Cn1c2c(c(=N)c3c1CCC3)CCC2	2	5	-3	-15	23
COCCn1c(=O)[nH]c(=O)c2c(C(F)(F)F)cc(-c3cccs3)nc21	-14	/	-1	/	11
Cc1cc(C)c(S(=O)(=O)/N=C2\C=CC(=O)C(Cl)=C2)c(C)c1	/	4	27	/	67*
CC(C)(C)NS(=O)(=O)c1ccc(CCC(=O)N2CCOCC2)cc1	22*[artifact]	-3	3	-8	-11
O=C1NC(c2ccccc2)C(C(=O)c2cccs2)C(O)(C(F)(F)F)N1 (centres undefined)	-2	-1	-1	-9	18
CCC(C(=O)c1ccc2ncccc2c1)c1ccccc1 (centres undefined)	-12	/	/	/	/
CC1CCCCN1Cc1c(O)ccc2c(=O)c(-c3nc4ccccc4s3)c(N)oc12 (centres undefined)	-8	/	/	/	/
CCN(CC)S(=O)(=O)c1ccc(N2CCOCC2)c(NC(=O)CC23CC4CC(CC(Br)(C4)C2)C3)c1	-7	/	/	/	/
CCCCn1c(N)c(-c2nc3ccccc3o2)c2c([N+](=O)[O-])nn(CC)c(=O)c21	-7	/	/	/	/
Cc1cc(OCc2cn3cccnc3n2)ccc1Cl	-12	/	/	/	/
Cc1ccccc1Cn1nc(C)c(NC(=O)c2noc3c2CCc2ccccc2-3)c1C	0	-17	8	68*	-32
Cc1cccc(NC(=S)NNc2ncc(C(F)(F)F)cc2Cl)c1	-11	/	/	/	/
Cc1onc(-c2ccccc2Cl)c1C(=O)Nc1sc2c(c1C#N)CCC2	0	-19	-2	83*	48
COc1ccc(-c2cn(-c3ccc(OC)cc3)c3[n+]2-c2ccccc2CC3)cc1	-7	/	-3	/	84*
CCn1cc(C(=O)O)c(=O)c2cc(F)c(N3CCN(C(=O)Nc4ccccc4)CC3)cc21	-1	94*	-1	100*	-20
CCOC(=O)c1cc(C)n(Cc2cccc(OC)c2OC)c1C	0	-5	-3	4	56*
N#Cc1c(/N=C/c2ccco2)oc(-c2ccccc2)c1-c1ccccc1	-1	-4	7	77*	5
CCOc1cc(-c2c(C#N)c(N)nc3c2CCCC3C)ccc1O (centres undefined)	-2	2	2	86*	18
Cc1nn(Cc2ccc(Cl)c(Cl)c2)c(C)c1NC(=O)c1noc2c1CCCCC2	-1	-8	0	-16	8
SMILES	Phagocyt inh	Ecoli WT expand	Mac1 fbg enh	Ecoli tolC	Mac1 fbg inh
O=C(CSc1nnnn1C1CC2CCC1C2)Nc1ccnc2ccccc12 (centres undefined)	-1	3	-13	50	100*
O=C(NCc1ccco1)c1ccc(COc2cc(Cl)ccc2Cl)cc1	-10	/	-1	/	8
COc1ccc(C(C(O)C(=O)c2c[nH]c3ccccc23)N2CCN(c3ccc(OC)cc3)CC2)cc1 (centres undefined)	0	-1	-2	76*	/
CN1CCN(c2nc3c(c(=O)n(C)c(=O)n3C)n2Cc2cccc3ccccc23)CC1	0	-18	-1	21	1
CCOc1cc(-c2c(C#N)c(N)nc3c2CCc2ccccc2-3)ccc1O	-4	/	1	/	18
C/C(O)=c1/ccc2cccc3nc(C)nc1c23	5	5	5	73*	6
CC(C)(C)N1C(=O)Cc2c1nc(N)c1c(N)nc(N3CCCCC3CO)c(C#N)c21 (centres undefined)	-1	8	3	80*	10
Cc1nn(-c2nc3ccccc3s2)c(N)c1-c1ccccc1	5	1	4	-2	19
